Source: ChEMBL document CHEMBL5696442, “Discovery of type II inhibitors of TGFβ-activated kinase 1 (TAK1) and mitogen-activated protein kinase kinase kinase kinase 2 (MAP4K2)” (J Med Chem, 2015)
Calls of active or inactive are those of the source. The calls are words filed in the database; no cut-off is given here.

Assays:
[1] = tested on: GEN2.2; experiment: Inhibition of CL097 induced JNK1/2 phosphorylation level in human GEN2.2 cells at 1 uM preincubated with compound for 1 hr followed by CL097 stimulation and measured after 30 mins by Western blot analysis; assay type: functional, cell-based
Procedure, shortened: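 Gen2.2 cells were pretreated with compound at 1 μM for 1 h, then stimulated with CL097 for 30 min. Lysates were analysed by Western blot for phosphorylation of p105, p38 and JNK1/2.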

[2] = molecular target: T1, Mixed lineage kinase domain-like protein (Homo sapiens) (UniProt Q8NB16); experiment: Inhibition of MLKL Lys1 labeling site in human A-375 cells at 0.5 uM by KiNativ Profiling analysis relative to control; assay type: cell-based
T1 sequence (whole entry): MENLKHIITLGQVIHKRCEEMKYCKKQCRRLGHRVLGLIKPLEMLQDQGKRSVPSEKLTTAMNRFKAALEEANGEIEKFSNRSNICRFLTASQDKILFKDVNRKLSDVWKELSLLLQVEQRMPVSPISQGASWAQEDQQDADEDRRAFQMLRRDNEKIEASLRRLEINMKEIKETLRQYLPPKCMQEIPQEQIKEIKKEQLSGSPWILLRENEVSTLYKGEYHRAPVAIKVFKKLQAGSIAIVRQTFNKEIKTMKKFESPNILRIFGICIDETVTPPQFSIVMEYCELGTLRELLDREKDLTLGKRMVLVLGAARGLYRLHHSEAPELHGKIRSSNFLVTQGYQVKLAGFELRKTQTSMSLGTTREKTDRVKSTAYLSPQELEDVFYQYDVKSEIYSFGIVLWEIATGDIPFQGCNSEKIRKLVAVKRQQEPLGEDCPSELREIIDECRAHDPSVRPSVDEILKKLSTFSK

[3] = molecular target: Serine/threonine-protein kinase PLK1 (Homo sapiens) (UniProt P53350); experiment: Inhibition of PLK1 Lys1 labeling site in human A-375 cells at 5 uM by KiNativ Profiling analysis relative to control; assay type: cell-based
[4] = molecular target: MAP/microtubule affinity-regulating kinase 3 (Homo sapiens) (UniProt P27448); experiment: Inhibition of MARK3 Lys2 labeling site in human A-375 cells at 0.05 uM by KiNativ Profiling analysis relative to control; assay type: cell-based
[5] = molecular target: T2, Phosphatidylinositol 5-phosphate 4-kinase type-2 gamma (Homo sapiens) (UniProt Q8TBX8); experiment: Inhibition of PIP4K2C ATP labeling site harbouring VKELPTLKDMDFLNK in human A-375 cells at 0.5 uM by KiNativ Profiling analysis relative to control; assay type: cell-based
T2 sequence (whole entry): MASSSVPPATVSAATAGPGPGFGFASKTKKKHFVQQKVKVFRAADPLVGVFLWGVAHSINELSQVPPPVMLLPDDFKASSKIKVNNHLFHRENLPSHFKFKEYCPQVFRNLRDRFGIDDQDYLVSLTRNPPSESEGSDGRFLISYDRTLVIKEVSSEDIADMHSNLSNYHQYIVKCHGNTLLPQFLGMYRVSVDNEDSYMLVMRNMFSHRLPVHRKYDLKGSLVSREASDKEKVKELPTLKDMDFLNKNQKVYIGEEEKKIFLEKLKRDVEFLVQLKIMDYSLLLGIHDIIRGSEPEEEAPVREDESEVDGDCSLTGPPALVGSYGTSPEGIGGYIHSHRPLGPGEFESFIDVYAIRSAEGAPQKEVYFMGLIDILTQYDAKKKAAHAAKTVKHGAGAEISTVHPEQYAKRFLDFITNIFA
Procedure, shortened: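 Live A375 melanoma cells were treated with compound at 5 or 0.5 μM, then lysed. Lysates were labeled with a lysine-reactive ATP or ADP-biotin probe. Read-out was the compound's protection of kinase labeling sites from probe labeling (KiNativ).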

[6] = molecular target: Serine/threonine-protein kinase WNK1 (Homo sapiens) (UniProt Q9H4A3); experiment: Inhibition of Wnk1 ACT labeling site in human A-375 cells at 0.5 uM by KiNativ Profiling analysis relative to control; assay type: cell-based
[7] = molecular target: Mitogen-activated protein kinase kinase kinase 11 (Homo sapiens) (UniProt Q16584); experiment: Inhibition of MLK3 Lys2 labeling site in human A-375 cells at 0.5 uM by KiNativ Profiling analysis relative to control; assay type: cell-based
[8] = molecular target: T3, Mitogen-activated protein kinase kinase kinase 7 (Homo sapiens) (UniProt O43318); experiment: Inhibition of TAK1 Lys2 labeling site in human A-375 cells at 0.05 uM by KiNativ Profiling analysis relative to control; assay type: cell-based
T3 sequence (whole entry): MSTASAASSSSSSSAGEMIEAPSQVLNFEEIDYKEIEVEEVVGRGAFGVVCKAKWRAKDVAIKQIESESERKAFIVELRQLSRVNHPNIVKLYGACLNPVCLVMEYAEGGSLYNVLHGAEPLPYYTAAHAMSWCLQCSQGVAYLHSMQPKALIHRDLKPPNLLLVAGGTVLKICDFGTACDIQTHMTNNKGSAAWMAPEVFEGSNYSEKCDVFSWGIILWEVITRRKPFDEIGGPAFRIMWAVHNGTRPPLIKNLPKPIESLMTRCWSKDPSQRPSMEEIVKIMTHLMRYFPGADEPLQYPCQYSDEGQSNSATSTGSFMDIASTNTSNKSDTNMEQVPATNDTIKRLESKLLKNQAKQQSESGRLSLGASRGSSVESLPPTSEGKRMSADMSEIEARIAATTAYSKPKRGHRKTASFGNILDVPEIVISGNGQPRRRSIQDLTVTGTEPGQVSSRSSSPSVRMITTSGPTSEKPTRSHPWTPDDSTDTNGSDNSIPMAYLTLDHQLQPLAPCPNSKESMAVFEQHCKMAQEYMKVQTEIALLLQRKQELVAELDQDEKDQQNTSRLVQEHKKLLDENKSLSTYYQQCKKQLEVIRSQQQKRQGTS

[9] = molecular target: Serine/threonine-protein kinase WNK2 (Homo sapiens) (UniProt Q9Y3S1); experiment: Inhibition of Wnk2 Lys2 labeling site in human A-375 cells at 0.05 uM by KiNativ Profiling analysis relative to control; assay type: cell-based
[10] = molecular target: Mitogen-activated protein kinase 7 (Homo sapiens) (UniProt Q13164); experiment: Inhibition of Erk5 Lys2 labeling site in human A-375 cells at 0.5 uM by KiNativ Profiling analysis relative to control; assay type: cell-based
Procedure, shortened: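 Live A375 melanoma cells were treated with compound at 0.5 or 5 μM, then lysed. Lysates were labeled with a lysine-reactive ATP or ADP-biotin probe. The read-out was protection of each kinase probe-labeling site from labeling, relative to control.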

[11] = molecular target: Cyclin-dependent kinase 17 (Homo sapiens) (UniProt Q00537); experiment: Inhibition of PCTAIRE2 Lys1 labeling site harbouring SKLTENLVALKEIR in human A-375 cells at 5 uM by KiNativ Profiling analysis relative to control; assay type: cell-based
Chain of Cyclin-dependent kinase 17 (Homo sapiens) (Q00537 whole entry, looked up): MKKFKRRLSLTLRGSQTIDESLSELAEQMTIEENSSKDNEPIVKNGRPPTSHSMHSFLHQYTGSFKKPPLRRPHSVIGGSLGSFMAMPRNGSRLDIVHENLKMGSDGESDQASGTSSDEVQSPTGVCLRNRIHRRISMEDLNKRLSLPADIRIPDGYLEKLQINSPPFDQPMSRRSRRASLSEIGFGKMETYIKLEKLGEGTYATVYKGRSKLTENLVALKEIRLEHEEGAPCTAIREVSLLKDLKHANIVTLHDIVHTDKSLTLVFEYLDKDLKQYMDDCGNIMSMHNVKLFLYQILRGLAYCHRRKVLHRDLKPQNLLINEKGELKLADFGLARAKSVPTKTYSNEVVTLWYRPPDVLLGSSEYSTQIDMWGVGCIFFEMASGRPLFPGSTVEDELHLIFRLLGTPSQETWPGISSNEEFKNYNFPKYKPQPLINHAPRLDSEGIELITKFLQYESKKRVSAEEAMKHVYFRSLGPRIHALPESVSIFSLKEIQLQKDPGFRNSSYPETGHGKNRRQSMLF

Chain of Serine/threonine-protein kinase WNK1 (Homo sapiens) (Q9H4A3 whole entry, looked up): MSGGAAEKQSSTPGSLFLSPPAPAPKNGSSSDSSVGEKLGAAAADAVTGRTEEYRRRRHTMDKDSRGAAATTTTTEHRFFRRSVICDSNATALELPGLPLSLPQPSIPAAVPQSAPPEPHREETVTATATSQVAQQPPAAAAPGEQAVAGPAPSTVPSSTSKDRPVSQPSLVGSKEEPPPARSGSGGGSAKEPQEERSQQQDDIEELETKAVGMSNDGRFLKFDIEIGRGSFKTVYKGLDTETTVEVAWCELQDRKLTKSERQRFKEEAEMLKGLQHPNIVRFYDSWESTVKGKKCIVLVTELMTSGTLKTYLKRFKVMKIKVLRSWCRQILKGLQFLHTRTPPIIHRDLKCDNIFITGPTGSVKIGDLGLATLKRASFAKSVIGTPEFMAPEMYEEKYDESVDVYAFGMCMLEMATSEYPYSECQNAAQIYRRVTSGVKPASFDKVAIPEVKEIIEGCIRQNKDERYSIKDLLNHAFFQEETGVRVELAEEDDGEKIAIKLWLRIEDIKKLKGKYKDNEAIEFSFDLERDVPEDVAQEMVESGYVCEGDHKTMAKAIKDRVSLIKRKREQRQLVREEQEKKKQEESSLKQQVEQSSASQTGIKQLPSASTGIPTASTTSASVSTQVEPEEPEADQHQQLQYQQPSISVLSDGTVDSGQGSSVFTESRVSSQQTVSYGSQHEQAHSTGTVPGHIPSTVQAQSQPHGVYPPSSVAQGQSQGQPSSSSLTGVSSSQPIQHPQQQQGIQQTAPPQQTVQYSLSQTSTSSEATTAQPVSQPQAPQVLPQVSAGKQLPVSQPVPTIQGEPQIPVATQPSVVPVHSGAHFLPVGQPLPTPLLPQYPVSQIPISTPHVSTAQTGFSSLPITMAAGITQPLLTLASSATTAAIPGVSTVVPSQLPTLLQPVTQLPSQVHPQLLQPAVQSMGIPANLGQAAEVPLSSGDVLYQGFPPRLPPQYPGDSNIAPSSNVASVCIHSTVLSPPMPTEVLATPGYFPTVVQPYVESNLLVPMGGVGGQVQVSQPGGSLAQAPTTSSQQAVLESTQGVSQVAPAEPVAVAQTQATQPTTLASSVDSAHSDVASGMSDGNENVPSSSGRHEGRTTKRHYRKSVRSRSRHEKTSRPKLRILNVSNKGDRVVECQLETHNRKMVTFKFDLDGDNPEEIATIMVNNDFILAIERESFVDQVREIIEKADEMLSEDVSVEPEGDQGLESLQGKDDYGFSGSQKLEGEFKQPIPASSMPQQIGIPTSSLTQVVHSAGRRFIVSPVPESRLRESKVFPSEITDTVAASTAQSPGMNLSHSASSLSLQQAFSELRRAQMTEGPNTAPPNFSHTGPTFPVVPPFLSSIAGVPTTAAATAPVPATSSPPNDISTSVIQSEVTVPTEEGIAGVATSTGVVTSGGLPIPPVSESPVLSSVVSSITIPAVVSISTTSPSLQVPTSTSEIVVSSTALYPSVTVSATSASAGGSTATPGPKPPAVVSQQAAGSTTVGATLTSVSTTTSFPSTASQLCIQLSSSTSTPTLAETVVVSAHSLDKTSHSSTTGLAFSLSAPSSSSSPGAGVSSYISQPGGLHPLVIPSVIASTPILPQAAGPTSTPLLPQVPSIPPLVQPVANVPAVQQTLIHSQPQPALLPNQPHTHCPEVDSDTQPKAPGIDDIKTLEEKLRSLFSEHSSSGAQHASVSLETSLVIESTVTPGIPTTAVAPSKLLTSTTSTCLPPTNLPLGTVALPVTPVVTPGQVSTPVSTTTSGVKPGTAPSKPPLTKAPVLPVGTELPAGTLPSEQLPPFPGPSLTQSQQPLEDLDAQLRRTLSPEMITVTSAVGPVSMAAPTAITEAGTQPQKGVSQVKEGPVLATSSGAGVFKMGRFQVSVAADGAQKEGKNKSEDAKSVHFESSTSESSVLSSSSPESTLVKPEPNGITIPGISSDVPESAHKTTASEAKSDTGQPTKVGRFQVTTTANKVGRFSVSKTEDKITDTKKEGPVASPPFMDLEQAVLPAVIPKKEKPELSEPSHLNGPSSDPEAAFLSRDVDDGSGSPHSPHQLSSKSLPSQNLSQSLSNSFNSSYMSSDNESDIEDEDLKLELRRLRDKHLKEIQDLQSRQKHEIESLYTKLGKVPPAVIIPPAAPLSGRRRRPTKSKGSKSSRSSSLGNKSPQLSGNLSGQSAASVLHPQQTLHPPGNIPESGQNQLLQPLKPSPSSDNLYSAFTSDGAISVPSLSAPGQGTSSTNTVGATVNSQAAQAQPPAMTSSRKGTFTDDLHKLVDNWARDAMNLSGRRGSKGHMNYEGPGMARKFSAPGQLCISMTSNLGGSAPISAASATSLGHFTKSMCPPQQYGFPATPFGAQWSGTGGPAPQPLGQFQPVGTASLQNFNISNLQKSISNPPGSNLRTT
Chain of Mitogen-activated protein kinase 7 (Homo sapiens) (Q13164 2-816 limits assumed): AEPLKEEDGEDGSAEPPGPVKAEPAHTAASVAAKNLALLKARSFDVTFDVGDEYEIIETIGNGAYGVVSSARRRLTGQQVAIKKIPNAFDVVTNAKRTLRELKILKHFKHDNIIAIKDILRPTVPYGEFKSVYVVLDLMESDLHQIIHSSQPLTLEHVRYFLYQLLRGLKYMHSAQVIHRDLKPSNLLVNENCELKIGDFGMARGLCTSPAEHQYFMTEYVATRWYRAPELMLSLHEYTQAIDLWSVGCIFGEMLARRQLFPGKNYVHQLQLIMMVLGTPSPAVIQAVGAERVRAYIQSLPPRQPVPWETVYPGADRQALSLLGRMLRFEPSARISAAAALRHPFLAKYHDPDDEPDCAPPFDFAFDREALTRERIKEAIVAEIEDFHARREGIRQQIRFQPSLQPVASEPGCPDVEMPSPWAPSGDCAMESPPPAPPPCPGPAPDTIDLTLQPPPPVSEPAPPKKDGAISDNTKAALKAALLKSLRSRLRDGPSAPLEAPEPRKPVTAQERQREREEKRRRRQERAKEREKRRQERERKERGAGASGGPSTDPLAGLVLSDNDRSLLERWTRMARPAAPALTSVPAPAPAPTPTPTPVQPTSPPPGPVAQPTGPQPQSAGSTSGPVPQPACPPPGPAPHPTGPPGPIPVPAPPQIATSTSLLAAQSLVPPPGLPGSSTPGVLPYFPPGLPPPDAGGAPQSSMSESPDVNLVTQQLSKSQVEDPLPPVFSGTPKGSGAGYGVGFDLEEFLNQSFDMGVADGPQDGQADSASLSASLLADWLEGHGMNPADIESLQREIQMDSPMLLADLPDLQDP
Chain of Serine/threonine-protein kinase PLK1 (Homo sapiens) (P53350 whole entry): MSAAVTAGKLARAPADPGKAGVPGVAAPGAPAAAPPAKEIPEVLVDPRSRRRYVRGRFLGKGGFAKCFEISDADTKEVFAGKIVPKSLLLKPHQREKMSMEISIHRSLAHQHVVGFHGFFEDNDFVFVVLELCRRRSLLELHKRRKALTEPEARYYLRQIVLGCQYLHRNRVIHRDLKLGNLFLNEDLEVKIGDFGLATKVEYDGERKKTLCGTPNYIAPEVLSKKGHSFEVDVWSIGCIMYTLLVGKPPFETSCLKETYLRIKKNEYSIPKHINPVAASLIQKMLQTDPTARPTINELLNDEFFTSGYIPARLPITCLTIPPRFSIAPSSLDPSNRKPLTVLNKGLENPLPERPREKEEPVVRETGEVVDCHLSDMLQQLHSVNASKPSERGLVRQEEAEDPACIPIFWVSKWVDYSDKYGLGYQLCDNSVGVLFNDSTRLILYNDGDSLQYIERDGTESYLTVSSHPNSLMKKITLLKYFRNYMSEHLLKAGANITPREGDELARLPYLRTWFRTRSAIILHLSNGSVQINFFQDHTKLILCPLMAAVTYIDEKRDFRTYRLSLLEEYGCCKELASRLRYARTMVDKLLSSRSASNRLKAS
Chain of MAP/microtubule affinity-regulating kinase 3 (Homo sapiens) (P27448 whole entry, looked up): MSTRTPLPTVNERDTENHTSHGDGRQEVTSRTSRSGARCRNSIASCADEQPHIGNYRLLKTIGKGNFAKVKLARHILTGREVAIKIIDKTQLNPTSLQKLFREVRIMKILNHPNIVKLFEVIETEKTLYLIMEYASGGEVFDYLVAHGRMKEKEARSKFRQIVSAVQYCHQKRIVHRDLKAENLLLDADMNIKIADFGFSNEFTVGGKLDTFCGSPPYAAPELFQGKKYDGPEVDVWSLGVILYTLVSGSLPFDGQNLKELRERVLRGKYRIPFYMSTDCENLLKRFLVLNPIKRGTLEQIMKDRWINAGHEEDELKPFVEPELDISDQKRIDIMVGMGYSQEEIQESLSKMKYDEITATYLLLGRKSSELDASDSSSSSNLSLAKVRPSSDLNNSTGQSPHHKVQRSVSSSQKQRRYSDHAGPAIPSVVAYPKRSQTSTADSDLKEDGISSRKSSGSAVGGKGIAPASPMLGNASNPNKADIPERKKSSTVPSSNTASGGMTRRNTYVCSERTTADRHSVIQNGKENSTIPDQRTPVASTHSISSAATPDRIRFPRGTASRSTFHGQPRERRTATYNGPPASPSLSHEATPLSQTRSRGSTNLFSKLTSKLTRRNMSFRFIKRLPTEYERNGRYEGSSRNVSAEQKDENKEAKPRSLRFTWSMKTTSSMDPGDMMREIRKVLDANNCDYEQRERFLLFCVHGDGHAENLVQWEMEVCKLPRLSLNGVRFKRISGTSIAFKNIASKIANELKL

| Structure (SMILES) | inhibition [1] | inhibition [2] [%] | inhibition [3] [%] | inhibition [4] [%] | inhibition [5] [%] | inhibition [6] [%] | inhibition [7] [%] | inhibition [8] [%] | inhibition [9] [%] | inhibition [10] [%] | inhibition [11] [%] |
| --- | --- | --- | --- | --- | --- | --- | --- | --- | --- | --- | --- |
| CNc1cc(Oc2cc(C(=O)Nc3cc(-n4cnc(C)c4)cc(C(F)(F)F)c3)ccc2C)ncn1 | inactive |  |  |  |  |  |  |  |  |  |  |
| CCN1CCN(Cc2ccc(NC(=O)c3ccc(C)c(Oc4ccnc5[nH]ccc45)c3)cc2C(F)(F)F)CC1 | Active | 7.8 | -7.3 | 19.5 | 3.2 | 3.9 | 0.3 | 88.7 | -3.5 | 6.8 | 73.3 |
| CCN1CCN(Cc2ccc(NC(=O)c3ccc(C)c(/C=C/c4cnc5[nH]ccc5c4OC)c3)cc2C(F)(F)F)CC1 |  | 20.1 | 5.7 | 11.6 | -5.8 | 6.9 | 10.5 | 71.8 | 7.1 | 14 | 24.3 |
